The results in this text go back to the EternaBench riboswitch data.

The test system of this data set is MS2 coat protein. The data set is described as follows: apparent Kd, MS2 coat protein; higher = weaker binding; RNA-MaP array; FMN 200 µM where present. Put shortly: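 Each design was made on Illumina sequencing-chip clusters by stalled E. coli RNA polymerase and titrated with SNAP-549-labelled MS2 coat protein from 0.7 or 1.5 nM, doubling to 3 µM, in the absence and then the presence of constant ligand. The buffer was 100 mM Tris-HCl pH 7.5, 80 mM KCl, 4 mM MgCl2, BSA, DTT, yeast tRNA and Tween-20. The apparent Kd is the median of filtered per-cluster fits of binding curves, with green signal normalised to red-channel RNA signal and control-cluster median Fmax.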

The mark [1] stands for this setting: designed as: ON switch for flavin mononucleotide, no ligand.
Where [2] appears, read: ligand present: flavin mononucleotide, designed as: ON switch for flavin mononucleotide.
The mark [3] stands for this setting: designed as: OFF switch for flavin mononucleotide, no ligand.
[4] abbreviates: ligand present: flavin mononucleotide, designed as: OFF switch for flavin mononucleotide.

Usually apparent Kd stands for a dissociation constant that holds for the conditions of the assay. Turning to “CGUUAAUAUCGAGGAUAUGUCUAGACACAUGAGGAUCACCCAUGUAUGUGUAUAGAAGGCGAUAUUAACAGCAUGUUACAUCCC”, the “apparent Kd” value runs as follows: under setting [1], 46.6 nM; under setting [2], 18.8 nM.

In the case of “AGGAAACAUGAGGAUCACCCAUGUAAAGAUGGGCGAGGAUAUCGAAAGAAAAGAAAGAAACGAGAAGGCGCAAAAG”, the “apparent Kd” value is, setting by setting: under setting [1], 305 nM; under setting [2], 72.1 nM.

As to “GUAGCAAUCGGAGGAUAUGGGUUGAUAACAUGAGGAUCACCCAUGUUAAUACUAGAAGGCCGAUUGCUACAAGAGCGAAAGCUC”, the “apparent Kd” value stood at 31.4 nM under setting [1] and 6.39 nM under setting [2].

Consider “UUAUUUAUGUAAGGAUAUCGAUGAUAUACACAUCCGACAUGAGGAUCACCCAUGUUUUAUUUUGUCGAGAAGGUACAUUGUCGG”, for which the “apparent Kd” value turned out to be 56.2 nM under setting [1] and 47 nM under setting [2].

On to “UUUUUGUGAGGAUAUCAGUAGUAAAAAAAUAAAAUUACUACUGAGAAGGCACAUGAGGAUCACCCAUGUUCCUU”, for which the “apparent Kd” value came to 14.3 nM under setting [3] and 33.5 nM under setting [4].

As for “AGCGGCCGAGGAUAUACAAUCCUCCUGGCAGCCUGUCUGCCACAUGAGGAUCACCCAUGUAGAAGGCGGACCGC”, the “apparent Kd” value runs as follows: under setting [3], 167 nM; under setting [4], 38.3 nM.

As for “AUCAGCUCGUCAGGAUAUAUAUCACUGCUUCGGCAGUGUAUUAAGAUCACAUGAGGAUCACCCAUGUAGAAGGGACGAGCUGAU”, the “apparent Kd” value reads like this: under setting [3], 16.8 nM; under setting [4], 20.2 nM.

As to “GUUGUGUGAGGAUAUUCCUGGCCGUGUGGCCGGUUUGGGUGGCAGAAGGUACAUGAGGAUCACCCAUGUACGGG”, the “apparent Kd” value worked out at 96.9 nM under setting [3] and 75.8 nM under setting [4].

Turning to “ACGGAACAUGAGGAUCACCCAUGUAUCUGAGAUAUGGUCUCACAGGAUAUUCAGAGUUGCCAAUCGGAGAAGGGUGACACCAGA”, the “apparent Kd” value turned out to be 78.5 nM under setting [1] and 43.5 nM under setting [2].

Take “AAUUCACAUGAGGAUCACCCAUGUCAGGAUAUGGUUUCACGUGUUUCUUUGCUUGAGGCCAGAAGGGACAGCUA”: the “apparent Kd” value is, setting by setting: under setting [3], 71.8 nM; under setting [4], 94.4 nM.

With “AUCGGGUCAGGAUAUUGUUAGUUUAGUUGUUUGUAUUAGUUCGAGAAGGGACAUGAGGAUCACCCAUGUGGUAA”, the “apparent Kd” value reads like this: under setting [3], 58.4 nM; under setting [4], 73.2 nM.

As to “CUGGUUGUCGAGGAUAUGCACCAGCUCACUGACGCAGAAGGCGACACAUGAGGAUCACCCAUGUCAGUUCGCGU”, the “apparent Kd” value reads like this: under setting [3], 16.9 nM; under setting [4], 18.9 nM.

For the sequence “CAUCAGUCUGUGAGGAUAUUGGUCGAGUGACUUAUUAAGAAGGCACAUGAGGAUCACCCAUGUGGGAAGUCAGG”, the “apparent Kd” value under setting [3] is 24.3 nM and the “apparent Kd” value under setting [4] came out at 26.6 nM.

Turning to “UACGAUGUACAUGAGGAUCACCCAUGUCAUAUGCCCGUGACACAGGAUAUCCAGGAUAGGCCAAAGGAGAAGGGUGAUCCGCGG”, the “apparent Kd” value under setting [1] worked out at 66.9 nM and the “apparent Kd” value under setting [2] was 139 nM.

For “CCUACCAUCACAGGAUAUGCUAUCCUUUGGGUAGCAGAAGGGUGAUAACAUGAGGAUCACCCAUGUGGUAGGCCCGGUGACGGG”, the “apparent Kd” value was determined as 768 nM under setting [1] and 227 nM under setting [2].

Regarding “GUGUAGGGAGGAUAUACAUGAGGAUCACCCAUGUGAAUAAGAUAGAAUAAGAUAAAGUGUAGAAGGUCUAGUGU”, the “apparent Kd” value runs as follows: under setting [3], 66 nM; under setting [4], 51.9 nM.

In the case of “GUCAGCUCGUGAGGAUAUACAACACUGCUUCAGCAGUGUAUUAAGAUCACAUGAGGAUCACCCAUGUAGAAGGCACGAGCUGAU”, the “apparent Kd” value is, setting by setting: under setting [3], 13.8 nM; under setting [4], 242 nM.

As for “AGUCGGAGCAGAGGAUAUUACAUGAGGAUCACCCAUGUAAAUGGAAUAAGCUGGAAACAGCAAUGUAAGAAGGCUGCUCCGACA”, the “apparent Kd” value under setting [3] is 67.4 nM and the “apparent Kd” value under setting [4] was determined as 540 nM.

Take “AAAAUGGUACAGAAGGCGGAGCCCAACAUGAGGAUCACCCAUGUAUGGGUGUCGUCAGUAGUUACCGAGGAUAUGUAUCGGUAU”: the “apparent Kd” value by setting is: under setting [3], 6.42 nM; under setting [4], 7.1 nM.

“AUAAUUAAGCGAGGAUAUAUAUAGAAUAAUUAUAUAGAAGGCGCAAAACAUGAGGAUCACCCAUGUCACCCAUGUUGUGUGUAA”: the “apparent Kd” value was found to be 121 nM under setting [1] and 47.3 nM under setting [2].

For the sequence “UGACCCAUGACAUGAGAUGACAUGAGGAUCACCCAUGUUUACAAGGAUAUGUUGAUGAAACAUCAACAGAAGGUGUAAUGGGAU”, the “apparent Kd” value reads like this: under setting [3], 53.7 nM; under setting [4], 385 nM.

With “AGCUGGUGACAGCAUCCAUCAUAACAUGAGGAUCACCCAUGUAGAAGGCUGUACGGUUACCGUACAGAGGAUAUACAAUGAUGG”, the “apparent Kd” value turned out to be 7.4 nM under setting [3] and 7.32 nM under setting [4].

With “UGGCUACAUGAGGAUCACCCAUGUCAGGAUAUGCCGUCGGCUUGCCUUCGUCGUUCGGGUAGAAGGGACUGCGG”, the “apparent Kd” value reads like this: under setting [3], 28.1 nM; under setting [4], 28.1 nM.

Regarding “GCAGCACUGUAGUACAUGAGGAUCACCCAUGUCGAUUGUUAUGAGGAUAUGCAUCGUAUGAAGAUGCAGAAGGCAUUGUGCUGC”, the “apparent Kd” value under setting [1] is 5.22 nM and the “apparent Kd” value under setting [2] was found to be 5.04 nM.

In the case of “GAAUGGGUAGAGGAUAUCGCCAUUUCAUCGAGGUGAGAAGGUUACACAUGAGGAUCACCCAUGUCGCCAUUAGC”, the “apparent Kd” value was 66.5 nM under setting [3] and 56.7 nM under setting [4].

On to “UUAUGUCGCGUAGGAUAUCAUUAGAUUUGUAAUUUAAUUGUAAUUUCGAUAUGAGAAGGACGUACACAUGAGGAUCACCCAUGU”, for which the “apparent Kd” value by setting is: under setting [3], 16.4 nM; under setting [4], 14.2 nM.

Regarding “AAGGGUACUUUCGGAACGACAUGAGGAUCACCCAUGUAGACUGAGGAUAUCUACUACUAAGGACGGGAGAAGGCAGUGUAAUGU”, the “apparent Kd” value was 18.1 nM under setting [3] and 17.8 nM under setting [4].

“GUCCUUUCUGAGGAUAUUAUCUGGUUCGAUUGAUAAGAAGGCAGUACAUGAGGAUCACCCAUGUGGUUCGUUUG”: the “apparent Kd” value runs as follows: under setting [3], 115 nM; under setting [4], 268 nM.

With “ACUUUAACUCGACAUGAGGAUCACCCAUGUCCUAGUACUACACAGGAUAUCUCGGACUCCUCGUGAGAGAAGGGUGAGCACUAA”, the “apparent Kd” value runs as follows: under setting [1], 395 nM; under setting [2], 587 nM.

On to “CAUUAAUUCAUUAUAUUAAUUUUACAGGAUAUGUAACAUGAGGAUCACCCAUGUAUUCAAGGUUAACAGAAGGGUAUAUCUAGU”, for which the “apparent Kd” value is, setting by setting: under setting [3], 18.2 nM; under setting [4], 14 nM.

“UUUACCAGAGGAUAUGCGAAUAAAUAAAACUUUUUUUUUUAACAUGAGGAUCACCCAUGUAGAAGGCUGCUUUU”: the “apparent Kd” value came out at 25.4 nM under setting [3] and 23.6 nM under setting [4].

Consider “UUAACAUGAGGAUCACCCAUGUAUAGGGAGUUAACAAUUGGACAGGAUAUUGAAGAUGUAGAUAGCAAGAAGGGUCGGUAGUCU”, for which the “apparent Kd” value reads like this: under setting [1], 38.9 nM; under setting [2], 35.8 nM.

On to “GUGGCUCCCACAGGAUAUCCACAUGAGGAUCACCCAUGUCUAAUUAACAAAGGAGAAGGGUGGGACAACUCUGGUGACUGAGAG”, for which the “apparent Kd” value turned out to be 28.9 nM under setting [1] and 5.45 nM under setting [2].

Consider “CGAUUAUUGAUCCAUUUUUACAACAUGAGGAUCACCCAUGUGCAGGAUAUCGUGGUGAUUAACUACGAGAAGGGCAAAUUCACG”, for which the “apparent Kd” value reads like this: under setting [3], 123 nM; under setting [4], 220 nM.

Take “AUUUUAAUAUAGGAUAUCGAAAUUAUUAUUUAACGAGAAGGAUGAACAUGAGGAUCACCCAUGUGGUAUCAUGG”: the “apparent Kd” value by setting is: under setting [3], 223 nM; under setting [4], 204 nM.

Regarding “GGAUAGGACAGAGGAUAUACGUGCUAGAGAUACUAGCAAAAUUUCCACACAUGAGGAUCACCCAUGUAGAAGGCUGUCCUAUCG”, the “apparent Kd” value under setting [4] is 7.57 nM.

In the case of “CCGCUGUGAGGAUAUUAGUAGUAGUCAGAAUAGACUAUUACUGAGAAGGCACAUGAGGAUCACCCAUGUUGCGG”, the “apparent Kd” value is, setting by setting: under setting [3], 30.8 nM; under setting [4], 39 nM.

As for “AGCUACGUUUCGUAGCAGUGUCAUCGAGAAGGCCCUGACAUGAGGAUCACCCAUGUUGUUACAUGGGAGGAUAUCGAUGAUACU”, the “apparent Kd” value is, setting by setting: under setting [1], 13.4 nM; under setting [2], 5.59 nM.

For the sequence “CCGGCUAAAGGAUAUGUGUGUAGCAACAUGAGGAUCACCCAUGUGAUGUCCUAGGUUAGCACAGAAGGUUACUAUU”, the “apparent Kd” value was 35.6 nM under setting [3] and 34.1 nM under setting [4].

For the sequence “AAAUGACAUGAGGAUCACCCAUGUCCACCAAAUGGAGGAUAUUGGACGGCAAAACGUUGUUAAGAAGGCCGAAAUU”, the “apparent Kd” value under setting [1] worked out at 27.6 nM and the “apparent Kd” value under setting [2] came to 22.3 nM.

On to “UUAUACUGAGAGAAGGUUCAAACUACAUAUUGCAUACAUGAGGAUCACCCAUGUUGGUGAAUAAGAAAGGAUAUUUUACUAUAU”, for which the “apparent Kd” value turned out to be 44 nM under setting [3] and 32.4 nM under setting [4].

Consider “AAGAAACAUGAGGAUCACCCAUGUCACCUCACACGAGGAUAUCUGAAUCGAUUAGAUUACGGAGAAGGCGUGAUAA”, for which the “apparent Kd” value stood at 27.5 nM under setting [1] and 20.6 nM under setting [2].

Turning to “CAGGUAGACUGAGGAUAUACAAUAAAGACCUAGUCUAUCUAGGUCCCUACAUGAGGAUCACCCAUGUAGAAGGCAGUCUGCCUG”, the “apparent Kd” value is 15.9 nM under setting [3] and 20.5 nM under setting [4].

“CUAUUAUGUGUAGGAUAUGCAUAUUAUUAUUAUGCAGAAGGACAUGAGGAUCACCCAUGUAUAUUAUUAUUAUAUAUUAUAUAU”: the “apparent Kd” value runs as follows: under setting [3], 10.7 nM; under setting [4], 11.6 nM.

As for “AGAUUCAUGGCCCGUUCGGGCUCACAUGAGGAUCACCCAUGUGAGGAUAUGACGUACCUGACUCGUCAGAAGGCGCAUGCGAAU”, the “apparent Kd” value under setting [3] was 7.41 nM and the “apparent Kd” value under setting [4] was determined as 13.7 nM.

Take “GCUCGAUGCGCUGAGCACAUGAGGAUCACCCAUGUAAAUGGUCAGGAUAUUUACGUGCUUUAUGUAGAGAAGGGACCAUCGAGC”: the “apparent Kd” value was 286 nM under setting [1] and 30.9 nM under setting [2].

For the sequence “UUUUAUUGCAAGGAUAUGCAAAUUAUUAUUAAUGCAGAAGGUGCUACAUGAGGAUCACCCAUGUUUCUGGGUUU”, the “apparent Kd” value under setting [3] was 98.2 nM and the “apparent Kd” value under setting [4] came out at 308 nM.

As to “GAUAGACAUGAGGAUCACCCAUGUGAGGAUAUGCGUACGUUGUCAGUAGGCGACGUGCGCAGAAGGCGCAAGUU”, the “apparent Kd” value was found to be 77.1 nM under setting [3] and 46.5 nM under setting [4].
